Data as given in ChEMBL document CHEMBL1240369, “Antiviral efficacy of the novel compound BIT225 against HIV-1 release from human macrophages” (Antimicrob Agents Chemother, 2010).
The source made the active and inactive calls. The calls are words filed in the database; no cut-off is given here.

Target: Protease (Human immunodeficiency virus 1) (UniProt Q9YQ12)
Assay: Inhibition of HIV1 protease assessed as substrate cleavage by cell free assay
Procedure, shortened: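 Cell-free fluorometric protease assay: compound (1–100 μM) was premixed with 2 μM quenched HIV-1 protease substrate 1. Background fluorescence (ex 340/em 490 nm) was read every 5 s for 5 min. HIV-1 protease was then added at 1.5% and cleavage followed for a further 5 min. LPV and EFV served as controls.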

Protease (Human immunodeficiency virus 1), sequence (Q9YQ12 as listed by the source): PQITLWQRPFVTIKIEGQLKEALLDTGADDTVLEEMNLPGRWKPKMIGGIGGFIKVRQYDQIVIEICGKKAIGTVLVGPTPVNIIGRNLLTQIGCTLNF

Compound	Activity
O=C1Nc2ccc(Cl)cc2[C@@](C#CC2CC2)(C(F)(F)F)O1	inactive
Cc1cccc(C)c1OCC(=O)N[C@@H](Cc1ccccc1)[C@@H](O)C[C@H](Cc1ccccc1)NC(=O)[C@H](C(C)C)N1CCCNC1=O	Active
